Measured values published in ChEMBL document CHEMBL1255429, “Efflux pumps are involved in the defense of Gram-negative bacteria against the natural products isobavachalcone and diospyrone” (2010).
Converted amounts (≈) assume the structure as drawn. Residues, ends and D or L forms follow the SMILES beside them. *: point of attachment. βNA = c1ccc2cc(N*)ccc2c1

Tests used:
Type in all cases: functional
[1] = tested on: Enterobacter cloacae; test: Antimicrobial activity against Enterobacter cloacae Ec1194 after 18 hrs by rapid INT colorimetric assay in presence of efflux pump inhibitor phenylalanine arginine; conditions: Ec1194, 18 h
Summary of the method: (§1)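 Broth microdilution MIC in Mueller-Hinton broth with PAßN at a final 20 μg/ml throughout. Twofold dilutions of sample from DMSO-MHB stock; inoculum 1.5 × 10^6 CFU/ml; 18 h at 37°C, final DMSO <2.5%. Growth read by INT (0.2 mg/ml, 30 min, 37°C). MIC taken as lowest concentration with no pink colour.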

[2] = tested on: Klebsiella pneumoniae; test: Antimicrobial activity against Klebsiella pneumoniae KP63 after 18 hrs by rapid INT colorimetric assay; conditions: KP63, 18 h
Summary of the method: (§2)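 Strains precultured overnight on Mueller-Hinton agar. Sample dissolved in DMSO-MHB, twofold serial dilutions in MHB, inoculum 1.5 × 10^6 CFU/ml; final DMSO below 2.5%. Incubated 37°C 18 h, then 0.2 mg/ml INT added, 30 min at 37°C. MIC = lowest concentration preventing yellow-to-pink change (complete growth inhibition). DMSO-only wells as negative control.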

[3] = tested on: Klebsiella aerogenes; test: Antimicrobial activity against Enterobacter aerogenes EA5 after 18 hrs by rapid INT colorimetric assay in presence of efflux pump inhibitor phenylalanine arginine; conditions: EA5, 18 h
[4] = tested on: Pseudomonas aeruginosa; test: Antimicrobial activity against Pseudomonas aeruginosa PAO1 after 18 hrs by rapid INT colorimetric assay; conditions: PAO1, 18 h
Summary of the method: (§3)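 Strains precultured overnight on Mueller-Hinton agar. Samples dissolved in DMSO-MHB, serially diluted twofold in MHB, inoculum 1.5 × 10^6 CFU/ml in MHB added; 37°C, 18 h; final DMSO <2.5%. 0.2 mg/ml INT then added, 30 min at 37°C. MIC = lowest concentration preventing yellow-to-pink reduction, i.e. complete growth inhibition.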

[5] = tested on: Escherichia coli; test: Antimicrobial activity against tetracycline-resistant Escherichia coli AG100A after 18 hrs by rapid INT colorimetric assay; summary of the method: as §3
[6] = tested on: Klebsiella aerogenes; test: Antimicrobial activity against Enterobacter aerogenes EA-CM64 after 18 hrs by rapid INT colorimetric assay in presence of efflux pump inhibitor phenylalanine arginine; conditions: EA-CM64, 18 h
[7] = tested on: Klebsiella pneumoniae; test: Antimicrobial activity against Klebsiella pneumoniae KP63 after 18 hrs by rapid INT colorimetric assay in presence of efflux pump inhibitor phenylalanine arginine; conditions: KP63, 18 h
[8] = tested on: Escherichia coli; test: Antimicrobial activity against Escherichia coli ATCC 8739 after 18 hrs by rapid INT colorimetric assay; conditions: ATCC 8739, 18 h; summary of the method: as §3
[9] = tested on: Pseudomonas aeruginosa; test: Antimicrobial activity against Pseudomonas aeruginosa PA124 after 18 hrs by rapid INT colorimetric assay in presence of efflux pump inhibitor phenylalanine arginine; conditions: PA124, 18 h
[10] = tested on: Klebsiella aerogenes; test: Antimicrobial activity against Enterobacter aerogenes EA27 after 18 hrs by rapid INT colorimetric assay in presence of efflux pump inhibitor phenylalanine arginine; conditions: EA27, 18 h
[11] = tested on: Escherichia coli; test: Antimicrobial activity against tetracycline-resistant Escherichia coli AG102 after 18 hrs by rapid INT colorimetric assay in presence of efflux pump inhibitor phenylalanine arginine; conditions: AG102, 18 h; summary of the method: as §1
[12] = tested on: Klebsiella aerogenes; test: Antimicrobial activity against Enterobacter aerogenes EA27 after 18 hrs by rapid INT colorimetric assay; conditions: EA27, 18 h; summary of the method: as §2
[13] = tested on: Escherichia coli; test: Antimicrobial activity against Escherichia coli ATCC 10536 after 18 hrs by rapid INT colorimetric assay; conditions: ATCC 10536, 18 h; summary of the method: as §2
[14] = tested on: Escherichia coli; test: Antimicrobial activity against Escherichia coli AG100 after 18 hrs by rapid INT colorimetric assay; conditions: AG100, 18 h; summary of the method: as §3
[15] = tested on: Klebsiella aerogenes; test: Antimicrobial activity against Enterobacter aerogenes EA3 after 18 hrs by rapid INT colorimetric assay in presence of efflux pump inhibitor phenylalanine arginine; conditions: EA3, 18 h
[16] = tested on: Escherichia coli; test: Antimicrobial activity against Escherichia coli ATCC 8739 after 18 hrs by rapid INT colorimetric assay in presence of efflux pump inhibitor phenylalanine arginine; conditions: ATCC 8739, 18 h; summary of the method: as §1
[17] = tested on: Klebsiella aerogenes; test: Antimicrobial activity against Enterobacter aerogenes EA5 after 18 hrs by rapid INT colorimetric assay; conditions: EA5, 18 h; summary of the method: as §2
[18] = tested on: Klebsiella aerogenes; test: Antimicrobial activity against Enterobacter aerogenes ATCC 13048 after 18 hrs by rapid INT colorimetric assay; conditions: ATCC 13048, 18 h; summary of the method: as §2
[19] = tested on: Klebsiella aerogenes; test: Antimicrobial activity against Enterobacter aerogenes EA294 after 18 hrs by rapid INT colorimetric assay; conditions: EA294, 18 h; summary of the method: as §3
[20] = tested on: Klebsiella aerogenes; test: Antimicrobial activity against Enterobacter aerogenes EA3 after 18 hrs by rapid INT colorimetric assay; conditions: EA3, 18 h; summary of the method: as §2
[21] = tested on: Klebsiella aerogenes; test: Antimicrobial activity against Enterobacter aerogenes EA289 after 18 hrs by rapid INT colorimetric assay in presence of efflux pump inhibitor phenylalanine arginine; conditions: EA289, 18 h
[22] = tested on: Escherichia coli; test: Antimicrobial activity against Escherichia coli AG100 after 18 hrs by rapid INT colorimetric assay in presence of efflux pump inhibitor phenylalanine arginine; conditions: AG100, 18 h
[23] = tested on: Klebsiella pneumoniae; test: Antimicrobial activity against Klebsiella pneumoniae KP55 after 18 hrs by rapid INT colorimetric assay; conditions: KP55, 18 h; summary of the method: as §2
[24] = tested on: Escherichia coli; test: Antimicrobial activity against tetracycline-resistant Escherichia coli AG100A after 18 hrs by rapid INT colorimetric assay in presence of efflux pump inhibitor phenylalanine arginine; summary of the method: as §1
[25] = tested on: Klebsiella aerogenes; test: Antimicrobial activity against Enterobacter aerogenes EA-CM64 after 18 hrs by rapid INT colorimetric assay; conditions: EA-CM64, 18 h; summary of the method: as §3
[26] = tested on: Klebsiella aerogenes; test: Antimicrobial activity against Enterobacter aerogenes EA298 after 18 hrs by rapid INT colorimetric assay in presence of efflux pump inhibitor phenylalanine arginine; conditions: EA298, 18 h
[27] = tested on: Escherichia coli; test: Antimicrobial activity against Escherichia coli AG100A after 18 hrs by rapid INT colorimetric assay; summary of the method: as §3
[28] = tested on: Enterobacter cloacae; test: Antimicrobial activity against Enterobacter cloacae Ec1194 after 18 hrs by rapid INT colorimetric assay; conditions: Ec1194, 18 h; summary of the method: as §2
[29] = tested on: Escherichia coli; test: Antimicrobial activity against tetracycline-resistant Escherichia coli AG102 after 18 hrs by rapid INT colorimetric assay; conditions: AG102, 18 h; summary of the method: as §3
[30] = tested on: Pseudomonas aeruginosa; test: Antimicrobial activity against Pseudomonas aeruginosa PAO1 after 18 hrs by rapid INT colorimetric assay in presence of efflux pump inhibitor phenylalanine arginine; conditions: PAO1, 18 h
[31] = tested on: Klebsiella aerogenes; test: Antimicrobial activity against Enterobacter aerogenes EA289 after 18 hrs by rapid INT colorimetric assay; conditions: EA289, 18 h; summary of the method: as §2
[32] = tested on: Escherichia coli; test: Antimicrobial activity against Escherichia coli ATCC 10536 after 18 hrs by rapid INT colorimetric assay in presence of efflux pump inhibitor phenylalanine arginine beta-naphthylamide; conditions: ATCC 10536, 18 h; summary of the method: as §1
[33] = tested on: Pseudomonas aeruginosa; test: Antimicrobial activity against Pseudomonas aeruginosa PA124 after 18 hrs by rapid INT colorimetric assay; conditions: PA124, 18 h; summary of the method: as §3
[34] = tested on: Klebsiella aerogenes; test: Antimicrobial activity against Enterobacter aerogenes ATCC 13048 after 18 hrs by rapid INT colorimetric assay in presence of efflux pump inhibitor phenylalanine arginine; conditions: ATCC 13048, 18 h
[35] = tested on: Enterobacter cloacae; test: Antimicrobial activity against Enterobacter cloacae Ec07769 after 18 hrs by rapid INT colorimetric assay in presence of efflux pump inhibitor phenylalanine arginine; conditions: Ec07769, 18 h
[36] = tested on: Klebsiella pneumoniae; test: Antimicrobial activity against Klebsiella pneumoniae KP55 after 18 hrs by rapid INT colorimetric assay in presence of efflux pump inhibitor phenylalanine arginine; conditions: KP55, 18 h
[37] = tested on: Klebsiella pneumoniae; test: Antimicrobial activity against Klebsiella pneumoniae ATCC 11296 after 18 hrs by rapid INT colorimetric assay; conditions: ATCC 11296, 18 h; summary of the method: as §3
[38] = tested on: Klebsiella pneumoniae; test: Antimicrobial activity against Klebsiella pneumoniae ATCC 11296 after 18 hrs by rapid INT colorimetric assay in presence of efflux pump inhibitor phenylalanine arginine; conditions: ATCC 11296, 18 h
[39] = tested on: Escherichia coli; test: Antimicrobial activity against Escherichia coli AG100A after 18 hrs by rapid INT colorimetric assay in presence of efflux pump inhibitor phenylalanine arginine
[40] = tested on: Klebsiella aerogenes; test: Antimicrobial activity against Enterobacter aerogenes EA294 after 18 hrs by rapid INT colorimetric assay in presence of efflux pump inhibitor phenylalanine arginine; conditions: EA294, 18 h
[41] = tested on: Enterobacter cloacae; test: Antimicrobial activity against Enterobacter cloacae Ec07769 after 18 hrs by rapid INT colorimetric assay; conditions: Ec07769, 18 h; summary of the method: as §2
[42] = tested on: Klebsiella aerogenes; test: Antimicrobial activity against Enterobacter aerogenes EA298 after 18 hrs by rapid INT colorimetric assay; conditions: EA298, 18 h; summary of the method: as §3

O=C(N[C@H](CO)[C@H](O)c1ccc([N+](=O)[O-])cc1)C(Cl)Cl [CHLORAMPHENICOL]
MIC [1]: 1 µg/mL
MIC [2]: > 256 µg/mL
MIC [3]: 32 µg/mL
MIC [4]: 128 µg/mL (≈ 396 µM)
MIC [5]: 32 µg/mL (≈ 99 µM)
MIC [6]: 8 µg/mL
MIC [7]: 128 µg/mL
MIC [8]: 4 µg/mL (≈ 12.4 µM)
MIC [9]: 8 µg/mL
MIC [10]: 128 µg/mL
MIC [11]: 2 µg/mL
MIC [12]: > 256 µg/mL
MIC [13]: 1 µg/mL (≈ 3.09 µM)
MIC [14]: 4 µg/mL (≈ 12.4 µM)
MIC [15]: 128 µg/mL
MIC [16]: 1 µg/mL
MIC [17]: > 256 µg/mL
MIC [18]: 4 µg/mL (≈ 12.4 µM)
MIC [19]: 64 µg/mL (≈ 198 µM)
MIC [20]: > 256 µg/mL
MIC [21]: 128 µg/mL
MIC [22]: 0.25 µg/mL
MIC [23]: 32 µg/mL (≈ 99 µM)
MIC [24]: 2 µg/mL
MIC [25]: 256 µg/mL (≈ 792 µM)
MIC [26]: 16 µg/mL
MIC [27]: 0.5 µg/mL (≈ 1.55 µM)
MIC [28]: 2 µg/mL (≈ 6.19 µM)
MIC [29]: 32 µg/mL (≈ 99 µM)
MIC [30]: 8 µg/mL
MIC [31]: > 256 µg/mL
MIC [32]: 0.5 µg/mL
MIC [33]: 256 µg/mL (≈ 792 µM)
MIC [34]: 1 µg/mL
MIC [35]: 256 µg/mL
MIC [36]: 4 µg/mL
MIC [37]: 2 µg/mL (≈ 6.19 µM)
MIC [38]: 2 µg/mL
MIC [39]: 0.25 µg/mL
MIC [40]: 16 µg/mL
MIC [41]: > 256 µg/mL
MIC [42]: 64 µg/mL (≈ 198 µM)

N=C(N)NCCC[C@H](NC(=O)[C@@H](N)Cc1ccccc1)C(=O)Nc1ccc2ccccc2c1 [PABETAN] (H-Phe-Arg-βNA)
MIC [2]: > 256 µg/mL
MIC [4]: > 256 µg/mL
MIC [5]: > 256 µg/mL
MIC [8]: > 256 µg/mL
MIC [12]: > 256 µg/mL
MIC [13]: > 256 µg/mL
MIC [14]: > 256 µg/mL
MIC [17]: > 256 µg/mL
MIC [18]: > 256 µg/mL
MIC [19]: > 256 µg/mL
MIC [20]: > 256 µg/mL
MIC [23]: > 256 µg/mL
MIC [25]: > 256 µg/mL
MIC [27]: 64 µg/mL (≈ 143 µM)
MIC [28]: > 256 µg/mL
MIC [29]: > 256 µg/mL
MIC [31]: > 256 µg/mL
MIC [33]: > 256 µg/mL
MIC [37]: 256 µg/mL (≈ 573 µM)
MIC [41]: > 256 µg/mL
MIC [42]: > 256 µg/mL
